In ChEMBL document CHEMBL1124724, “Steroidal A ring aryl carboxylic acids: a new class of steroid 5 alpha-reductase inhibitors” (J Med Chem, 1990):

How the values were obtained:
[1] = Inhibition of Steroid 5-alpha-reductase of benign hyperplastic human prostatic tissue; conditions: read-out: Ki app
How it was run: (§1)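 Ethyl acetate quench with carrier steroids; product is DHT plus ADIOL from radiolabel split. Ki,app is given as a range over several microsome preparations; >10 000 means under 50% inhibition at top concentration.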

[2] = biological target: T1, Steroid 5-alpha-reductase (Rattus norvegicus, UniProt P24008+P31214); assay: Inhibition of Steroid 5-alpha-reductase of rat ventral prostate tissue; assay type: tissue-based, Prostate gland
T1 sequence (P24008 whole entry): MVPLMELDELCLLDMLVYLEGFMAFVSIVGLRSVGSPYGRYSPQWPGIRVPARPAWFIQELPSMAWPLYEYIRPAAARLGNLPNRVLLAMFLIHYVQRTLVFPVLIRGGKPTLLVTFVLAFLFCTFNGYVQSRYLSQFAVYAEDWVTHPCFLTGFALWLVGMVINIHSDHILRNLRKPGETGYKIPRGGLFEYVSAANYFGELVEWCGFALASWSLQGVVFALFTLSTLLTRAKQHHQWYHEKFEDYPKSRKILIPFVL
T1 sequence (P31214 whole entry): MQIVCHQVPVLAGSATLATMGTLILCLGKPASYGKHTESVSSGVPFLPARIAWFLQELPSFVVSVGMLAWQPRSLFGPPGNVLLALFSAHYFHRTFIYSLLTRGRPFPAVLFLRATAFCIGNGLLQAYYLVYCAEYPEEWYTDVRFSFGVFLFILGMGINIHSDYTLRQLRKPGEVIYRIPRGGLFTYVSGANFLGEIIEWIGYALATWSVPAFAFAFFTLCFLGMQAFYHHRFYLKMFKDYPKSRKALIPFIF
How it was run: (§2)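 Activity is total 5α-reduced products (DHT + ADIOL) by radiolabel after ethyl acetate extraction. Ki,app is given as a range across microsome preparations; >10 000 means under 50% inhibition at highest concentration.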

[3] = biological target: T1, Steroid 5-alpha-reductase; assay: In vitro inhibition against Steroid 5-alpha-reductase of whole rat ventral prostate tissue expressed as apparent inhibition constant; assay type: functional, tissue-based, Prostate gland; how it was run: as §2
[4] = biological target: T2, 3-oxo-5-alpha-steroid 4-dehydrogenase 2 (Homo sapiens, UniProt P31213); assay: In vitro inhibition against Steroid 5-alpha-reductase of benign hyperplastic human prostatic tissue expressed as apparent inhibition constant; assay type: functional; conditions: read-out: Ki app; how it was run: as §1
T2 sequence (P31213 whole entry): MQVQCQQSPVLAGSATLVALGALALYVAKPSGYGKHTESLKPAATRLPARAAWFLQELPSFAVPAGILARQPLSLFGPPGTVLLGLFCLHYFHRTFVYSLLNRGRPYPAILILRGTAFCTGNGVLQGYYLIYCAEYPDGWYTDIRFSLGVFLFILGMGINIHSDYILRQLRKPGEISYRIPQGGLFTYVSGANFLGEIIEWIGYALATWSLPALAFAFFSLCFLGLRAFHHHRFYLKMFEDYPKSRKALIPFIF

SMILES	Ki [1]	Ki app [2]	Ki app [3]	Ki [4]
CC(C)N(C(=O)[C@H]1CC[C@H]2[C@@H]3CCc4cc(C(=O)O)ccc4[C@H]3CC[C@]12C)C(C)C	20 nM	356 nM		
CC(C)N(C(=O)[C@H]1CC[C@H]2[C@@H]3CCc4c(ccc(C(=O)O)c4Br)[C@H]3CC[C@]12C)C(C)C	212 nM	1900 nM		
CC(C)N(C(=O)[C@H]1CC[C@H]2[C@@H]3CCc4c(ccc(C(=O)O)c4F)[C@H]3CC[C@]12C)C(C)C	10 nM	500 nM		
Cc1c(C(=O)O)ccc2c1CC[C@@H]1[C@@H]2CC[C@]2(C)[C@@H](C(=O)N(C(C)C)C(C)C)CC[C@@H]12	260 nM	7000 nM		
CC(C)(C)NC(=O)[C@H]1CC[C@H]2[C@@H]3CCc4cc(C(=O)O)ccc4[C@H]3CC[C@]12C	43 nM	150 nM		
CC(C)N(C(=O)[C@H]1CC[C@H]2[C@@H]3CCc4c(ccc(C(=O)O)c4Cl)[C@H]3CC[C@]12C)C(C)C	120 nM	900 nM		
CC(C)N(C(=O)[C@H]1CC[C@H]2[C@@H]3CCc4c(ccc(C(=O)O)c4C#N)[C@H]3CC[C@]12C)C(C)C	200 nM	> 10000 nM		
CC(C)N(C(=O)[C@H]1CC[C@H]2[C@@H]3CCc4cc(C(=O)O)c(Cl)cc4[C@H]3CC[C@]12C)C(C)C	35 nM	200 nM		
CC(C)N(C(=O)[C@H]1CC[C@H]2[C@@H]3CCc4cc(C(=O)O)c(C#N)cc4[C@H]3CC[C@]12C)C(C)C	65 nM	950 nM		
Cc1cc2c(cc1C(=O)O)CC[C@@H]1[C@@H]2CC[C@]2(C)[C@@H](C(=O)N(C(C)C)C(C)C)CC[C@@H]12	60 nM	340 nM		
CC(C)N(C(=O)[C@H]1CC[C@H]2[C@@H]3CCc4cc(C(=O)O)c(Br)cc4[C@H]3CC[C@]12C)C(C)C	76 nM	260 nM		
CC(C)N(C(=O)[C@H]1CC[C@H]2[C@@H]3CCc4cc(C(=O)O)c(C(=O)O)cc4[C@H]3CC[C@]12C)C(C)C			> 10000 nM	5000 nM
CC(C)N(C(=O)[C@H]1CCC2C3C=Cc4cc(C(=O)O)ccc4C3CC[C@@]21C)C(C)C (stereo not given in full)	30 nM	450 nM		
CC(C)N(C(=O)[C@H]1CCC2c3ccc4cc(C(=O)O)ccc4c3CC[C@@]21C)C(C)C (stereo not given in full)	36 nM	350 nM		
CC(C)(C)NC(=O)C1=CCC2C3CCc4cc(C(=O)O)ccc4C3CC[C@]12C (stereo not given in full)	60 nM	200 nM		
